pIC50: −log10 of the molar value. The source made the active and inactive calls. The calls are words filed in the database; no cut-off is given here. A value given as a limit tells only on which side of the number the result lay.

For assay [1], the system named is LNCaP. Kind of assay: Cytotoxicity against human LNCAP cells assessed as inhibition of cell growth at 10 uM after 72 hrs by trypan blue assay. Type of assay: functional. As to conditions: for inhibition of growth at 10 µM: read-out: GI. Put shortly:
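LNCaP cells were grown in RPMI-1640 with 10% FBS and given a daily dose of compound for 72 h. Cells were then counted in a Burker chamber, with cell number also estimated from dsDNA content at 4 pg DNA/cell. Dead cells were scored with 0.4% trypan blue. Statistics used ANOVA with Bonferroni's test.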

For assay [2], the target named is Transient receptor potential cation channel subfamily M member 8 (Rattus norvegicus, UniProt Q8R455). The assay is described as follows: Agonist activity at recombinant rat TRPM8 expressed in HEK293 cells assessed as increase in intracellular calcium accumulation by Fluo-4-AM probe-based spectrofluorimetric assay. It is filed as cell-based. As to conditions: hek293. The method, boiled down: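 HEK-293 cells stably expressing rat TRPM8 were loaded with Fluo-4-AM (4 µM, 0.02% Pluronic F-127) for 1 h at 25 °C in serum-free EMEM. They were then washed and suspended in Tyrode's buffer pH 7.4 in a stirred cuvette. [Ca2+]i fluorescence (ex 488/em 516 nm) was read before and after compound addition. Wild-type HEK-293 response was subtracted. Efficacy is expressed versus 4 µM ionomycin; EC50 comes from a sigmoidal fit.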
Transient receptor potential cation channel subfamily M member 8, sequence (Q8R455 whole entry): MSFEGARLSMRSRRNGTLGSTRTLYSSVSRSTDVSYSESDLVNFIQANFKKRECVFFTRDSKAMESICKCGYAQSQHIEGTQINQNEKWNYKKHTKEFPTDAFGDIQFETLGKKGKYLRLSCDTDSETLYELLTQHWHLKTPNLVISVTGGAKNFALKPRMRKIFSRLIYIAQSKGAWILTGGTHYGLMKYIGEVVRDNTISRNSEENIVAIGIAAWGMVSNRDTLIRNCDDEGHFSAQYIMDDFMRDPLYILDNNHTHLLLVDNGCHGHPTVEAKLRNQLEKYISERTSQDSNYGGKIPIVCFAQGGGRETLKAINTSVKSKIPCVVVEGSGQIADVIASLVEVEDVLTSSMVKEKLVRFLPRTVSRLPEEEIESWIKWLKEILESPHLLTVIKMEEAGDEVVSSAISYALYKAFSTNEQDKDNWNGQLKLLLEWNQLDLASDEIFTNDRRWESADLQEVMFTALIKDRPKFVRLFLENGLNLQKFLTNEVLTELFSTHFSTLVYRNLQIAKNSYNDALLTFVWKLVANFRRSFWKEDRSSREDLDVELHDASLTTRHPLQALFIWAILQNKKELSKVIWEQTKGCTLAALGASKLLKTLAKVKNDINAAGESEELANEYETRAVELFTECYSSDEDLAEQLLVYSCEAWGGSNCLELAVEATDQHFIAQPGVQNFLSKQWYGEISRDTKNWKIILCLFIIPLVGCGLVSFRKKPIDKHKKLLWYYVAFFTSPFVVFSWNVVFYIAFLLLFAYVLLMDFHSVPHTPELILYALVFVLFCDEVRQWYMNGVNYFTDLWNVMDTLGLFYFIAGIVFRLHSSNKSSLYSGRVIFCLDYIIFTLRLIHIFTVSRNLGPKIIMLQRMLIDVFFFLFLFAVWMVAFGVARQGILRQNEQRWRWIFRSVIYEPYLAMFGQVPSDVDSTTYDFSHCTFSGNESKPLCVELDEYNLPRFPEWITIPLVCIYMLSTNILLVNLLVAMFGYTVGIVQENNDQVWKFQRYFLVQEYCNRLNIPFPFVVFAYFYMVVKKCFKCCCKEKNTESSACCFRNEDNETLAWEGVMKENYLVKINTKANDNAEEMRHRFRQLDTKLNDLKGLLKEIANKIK
In general terms: Calcium flux is commonly read through the fluorescence of an indicator in the cells.

Assay [3] deals with T1, Transient receptor potential cation channel subfamily V member 2 (Rattus norvegicus) (UniProt Q9WUD2).
T1 sequence (whole entry): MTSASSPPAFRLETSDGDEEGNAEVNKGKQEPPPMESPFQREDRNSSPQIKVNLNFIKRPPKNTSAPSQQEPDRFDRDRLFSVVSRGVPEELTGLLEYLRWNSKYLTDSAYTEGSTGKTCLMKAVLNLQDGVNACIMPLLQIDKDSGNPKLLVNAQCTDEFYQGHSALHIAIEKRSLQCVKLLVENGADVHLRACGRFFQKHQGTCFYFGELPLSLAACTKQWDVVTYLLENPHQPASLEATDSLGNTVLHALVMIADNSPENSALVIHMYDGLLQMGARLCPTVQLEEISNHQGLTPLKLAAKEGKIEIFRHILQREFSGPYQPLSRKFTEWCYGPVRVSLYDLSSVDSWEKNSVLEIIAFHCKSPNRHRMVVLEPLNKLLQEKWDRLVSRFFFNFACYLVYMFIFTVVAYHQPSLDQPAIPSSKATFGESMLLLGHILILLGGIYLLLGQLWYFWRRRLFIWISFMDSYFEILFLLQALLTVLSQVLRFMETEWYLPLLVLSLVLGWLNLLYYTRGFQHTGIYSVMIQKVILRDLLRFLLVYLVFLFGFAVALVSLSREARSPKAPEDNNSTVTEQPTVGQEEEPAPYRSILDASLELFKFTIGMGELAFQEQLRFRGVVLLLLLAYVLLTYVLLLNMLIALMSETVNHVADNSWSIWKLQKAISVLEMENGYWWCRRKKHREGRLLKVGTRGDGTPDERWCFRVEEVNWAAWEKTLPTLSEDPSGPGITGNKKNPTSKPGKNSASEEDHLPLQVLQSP
Kind of assay: Antagonist activity at recombinant rat TRPV2 expressed in HEK293 cells assessed as inhibition of LPC-induced intracellular calcium accumulation up to 10 uM preincubated for 5 mins followed by LPC addition by Fluo-4-AM probe-based spectrofluorimetric assay. Type of assay: cell-based. Put shortly: (§1)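 HEK-293 cells stably expressing the listed TRP channel (human TRPV1; rat TRPM8, TRPA1, TRPV2, TRPV3 or TRPV4) were Fluo-4-AM loaded (4 µM, 1 h, 25 °C) and suspended in Tyrode's buffer pH 7.4. Compound was added 5 min before agonist: icilin 0.25 µM (TRPM8), capsaicin 0.1 µM (TRPV1), AITC 100 µM (TRPA1), LPC 3 µM (TRPV2), thymol 100 µM (TRPV3), 4α-PDD 1 µM (TRPV4). Agonist alone was taken as 100%. IC50 from sigmoidal fit, at least triplicate.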

Assay [4] deals with Transient receptor potential cation channel subfamily A member 1 (Rattus norvegicus, UniProt Q6RI86). The assay is described as follows: Antagonist activity at recombinant rat TRPA1 expressed in HEK293 cells assessed as inhibition of AITC-induced intracellular calcium accumulation preincubated for 5 mins followed by AITC addition by Fluo-4-AM probe-based spectrofluorimetric assay. It is filed as cell-based. Put shortly:
as §1

Assay [5] addresses T2, Transient receptor potential cation channel subfamily V member 2 (Rattus norvegicus, UniProt Q9WUD2).
T2 sequence (Q9WUD2 whole entry): T1 sequence (whole entry)
The assay is described as follows: Antagonist activity at recombinant rat TRPV2 expressed in HEK293 cells assessed as inhibition of LPC-induced intracellular calcium accumulation preincubated for 5 mins followed by LPC addition by Fluo-4-AM probe-based spectrofluorimetric assay. Type of assay: cell-based. Put shortly:
as §1

In assay [6] the target is Transient receptor potential cation channel subfamily V member 4 (Rattus norvegicus, UniProt Q9ERZ8). Kind of assay: Antagonist activity at recombinant rat TRPV4 expressed in HEK293 cells assessed as inhibition of 4alphaPDD-induced intracellular calcium accumulation preincubated for 5 mins followed by 4alphaPDD addition by Fluo-4-AM probe-based spectrofluorimetric assay. It is filed as cell-based. The method, boiled down:
as §1

Assay [7] addresses Transient receptor potential cation channel subfamily V member 1 (Homo sapiens, UniProt Q8NER1). The assay is described as follows: Antagonist activity at recombinant human TRPV1 expressed in HEK293 cells assessed as inhibition of capsaicin-induced intracellular calcium accumulation preincubated for 5 mins followed by capsaicin addition by Fluo-4-AM probe-based spectrofluorimetric assay. Type of assay: cell-based. The method, boiled down: as §1

Assay [8] deals with T3, Heat sensitive channel TRPV3 (Rattus norvegicus, UniProt Q4QYD9).
T3 sequence (Q4QYD9 whole entry): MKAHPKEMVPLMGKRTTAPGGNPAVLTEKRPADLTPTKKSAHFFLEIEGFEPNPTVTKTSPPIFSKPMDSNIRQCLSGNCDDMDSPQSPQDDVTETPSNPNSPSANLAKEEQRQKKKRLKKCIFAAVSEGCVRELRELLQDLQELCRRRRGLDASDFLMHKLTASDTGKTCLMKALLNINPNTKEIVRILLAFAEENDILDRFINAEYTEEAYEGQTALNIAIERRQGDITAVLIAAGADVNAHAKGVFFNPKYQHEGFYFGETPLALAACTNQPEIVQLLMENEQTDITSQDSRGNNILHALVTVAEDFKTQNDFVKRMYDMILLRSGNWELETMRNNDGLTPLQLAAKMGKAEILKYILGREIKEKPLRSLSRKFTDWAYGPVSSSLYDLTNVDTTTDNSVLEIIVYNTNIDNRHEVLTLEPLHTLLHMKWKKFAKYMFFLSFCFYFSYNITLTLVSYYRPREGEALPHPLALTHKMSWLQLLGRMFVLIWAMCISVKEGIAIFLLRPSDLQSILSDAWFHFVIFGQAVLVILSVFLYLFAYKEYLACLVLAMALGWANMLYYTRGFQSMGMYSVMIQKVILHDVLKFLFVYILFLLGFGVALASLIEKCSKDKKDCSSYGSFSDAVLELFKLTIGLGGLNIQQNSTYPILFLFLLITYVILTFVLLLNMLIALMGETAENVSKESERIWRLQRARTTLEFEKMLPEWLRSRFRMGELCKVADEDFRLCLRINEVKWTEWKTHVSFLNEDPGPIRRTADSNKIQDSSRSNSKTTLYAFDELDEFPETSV
The assay is described as follows: Antagonist activity at recombinant rat TRPV3 expressed in HEK293 cells assessed as inhibition of thymol-induced intracellular calcium accumulation preincubated for 5 mins followed by thymol addition by Fluo-4-AM probe-based spectrofluorimetric assay. It is filed as cell-based. Put shortly: as §1

Transient receptor potential cation channel subfamily V member 1, sequence (Q8NER1 whole entry): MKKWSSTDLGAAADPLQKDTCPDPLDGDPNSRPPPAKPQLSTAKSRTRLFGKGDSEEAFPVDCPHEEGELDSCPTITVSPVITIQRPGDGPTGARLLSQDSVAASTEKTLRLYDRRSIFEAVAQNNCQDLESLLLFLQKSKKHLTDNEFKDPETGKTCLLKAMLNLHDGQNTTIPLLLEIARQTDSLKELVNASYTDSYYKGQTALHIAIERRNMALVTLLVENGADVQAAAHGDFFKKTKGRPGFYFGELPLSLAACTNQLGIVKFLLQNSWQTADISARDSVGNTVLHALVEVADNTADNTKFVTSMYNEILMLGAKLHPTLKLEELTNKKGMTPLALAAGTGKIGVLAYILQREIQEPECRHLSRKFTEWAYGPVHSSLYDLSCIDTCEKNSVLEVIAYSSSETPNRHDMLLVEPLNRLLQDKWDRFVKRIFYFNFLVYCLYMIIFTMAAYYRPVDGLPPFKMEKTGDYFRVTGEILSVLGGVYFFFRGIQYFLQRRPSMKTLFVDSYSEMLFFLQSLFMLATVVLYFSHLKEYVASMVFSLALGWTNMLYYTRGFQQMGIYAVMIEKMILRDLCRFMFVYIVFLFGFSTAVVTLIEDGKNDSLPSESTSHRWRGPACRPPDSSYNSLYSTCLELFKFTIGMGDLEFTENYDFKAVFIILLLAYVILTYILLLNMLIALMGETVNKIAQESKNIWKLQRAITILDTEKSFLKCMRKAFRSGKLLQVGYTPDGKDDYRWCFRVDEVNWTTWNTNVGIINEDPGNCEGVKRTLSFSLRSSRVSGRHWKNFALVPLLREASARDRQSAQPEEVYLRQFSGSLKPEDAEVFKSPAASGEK
Transient receptor potential cation channel subfamily V member 4, sequence (Q9ERZ8 whole entry): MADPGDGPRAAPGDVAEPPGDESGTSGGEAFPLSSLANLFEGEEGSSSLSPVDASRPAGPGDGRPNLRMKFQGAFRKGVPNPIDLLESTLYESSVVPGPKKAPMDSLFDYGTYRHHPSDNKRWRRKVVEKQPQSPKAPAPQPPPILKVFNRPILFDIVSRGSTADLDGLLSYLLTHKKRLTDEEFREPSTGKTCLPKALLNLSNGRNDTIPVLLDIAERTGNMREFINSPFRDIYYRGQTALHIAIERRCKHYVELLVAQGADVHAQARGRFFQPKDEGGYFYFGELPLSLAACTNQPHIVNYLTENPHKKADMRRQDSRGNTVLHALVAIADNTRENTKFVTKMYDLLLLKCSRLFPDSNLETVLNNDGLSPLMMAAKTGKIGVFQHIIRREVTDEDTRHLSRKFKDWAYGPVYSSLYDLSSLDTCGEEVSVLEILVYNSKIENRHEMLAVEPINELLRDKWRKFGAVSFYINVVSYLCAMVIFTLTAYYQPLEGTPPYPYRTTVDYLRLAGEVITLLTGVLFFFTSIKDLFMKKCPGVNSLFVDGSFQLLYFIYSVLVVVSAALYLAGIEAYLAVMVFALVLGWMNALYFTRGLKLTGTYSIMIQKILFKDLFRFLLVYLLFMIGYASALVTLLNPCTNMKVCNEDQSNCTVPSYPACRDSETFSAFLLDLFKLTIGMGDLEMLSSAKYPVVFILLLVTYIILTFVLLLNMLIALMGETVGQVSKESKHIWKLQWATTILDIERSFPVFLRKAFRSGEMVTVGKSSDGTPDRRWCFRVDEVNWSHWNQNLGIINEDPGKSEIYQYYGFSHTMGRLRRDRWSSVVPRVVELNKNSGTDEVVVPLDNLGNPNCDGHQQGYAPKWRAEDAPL
Transient receptor potential cation channel subfamily A member 1, sequence (Q6RI86 whole entry): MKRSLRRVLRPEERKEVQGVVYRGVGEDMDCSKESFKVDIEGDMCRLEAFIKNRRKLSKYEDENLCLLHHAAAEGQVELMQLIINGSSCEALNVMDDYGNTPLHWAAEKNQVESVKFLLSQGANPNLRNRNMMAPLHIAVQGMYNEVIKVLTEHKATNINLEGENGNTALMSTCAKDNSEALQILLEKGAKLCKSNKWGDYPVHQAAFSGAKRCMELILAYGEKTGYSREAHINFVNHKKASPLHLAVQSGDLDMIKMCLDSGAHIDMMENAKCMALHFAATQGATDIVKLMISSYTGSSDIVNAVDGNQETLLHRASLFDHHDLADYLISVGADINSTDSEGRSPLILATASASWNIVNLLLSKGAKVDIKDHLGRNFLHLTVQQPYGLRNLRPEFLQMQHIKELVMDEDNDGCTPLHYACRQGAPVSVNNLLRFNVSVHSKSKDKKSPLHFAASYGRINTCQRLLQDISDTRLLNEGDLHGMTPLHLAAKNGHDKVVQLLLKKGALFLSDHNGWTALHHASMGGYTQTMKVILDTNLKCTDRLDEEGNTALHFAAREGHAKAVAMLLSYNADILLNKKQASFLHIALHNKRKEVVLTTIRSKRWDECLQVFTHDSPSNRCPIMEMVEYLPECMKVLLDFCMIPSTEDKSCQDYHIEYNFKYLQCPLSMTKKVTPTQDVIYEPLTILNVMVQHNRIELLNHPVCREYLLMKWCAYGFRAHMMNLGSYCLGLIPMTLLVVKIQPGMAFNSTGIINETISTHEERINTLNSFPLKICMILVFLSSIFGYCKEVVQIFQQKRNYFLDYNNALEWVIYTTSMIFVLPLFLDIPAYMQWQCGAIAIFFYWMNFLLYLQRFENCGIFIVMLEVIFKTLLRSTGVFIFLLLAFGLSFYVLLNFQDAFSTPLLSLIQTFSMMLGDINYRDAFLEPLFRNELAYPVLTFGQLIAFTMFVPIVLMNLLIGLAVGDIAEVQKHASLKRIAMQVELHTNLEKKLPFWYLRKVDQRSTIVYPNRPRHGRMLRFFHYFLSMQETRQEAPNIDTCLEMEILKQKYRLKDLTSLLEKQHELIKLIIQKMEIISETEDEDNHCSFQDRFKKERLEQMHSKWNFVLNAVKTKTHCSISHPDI

Regarding `COc1cc(/C=C2\NC(=O)[C@@H]3Cc4c(OC)c(C)c(OC)c(OC)c4[C@@H](c4ccccc4)N3C2=O)c(OC)c(C)c1OC`, in assay [1], the “growth inhibition (GI)” value was “Active”. The EC50 entry in assay [2] is “Not Active”. The inhibition result in assay [3] is “inactive”. Besides, the pIC50 (in general, the negative decadic logarithm of the IC50, by convention in mol/L) in assay [4] was 4.85; in assay [5] it was 4.91; in assay [6], less than 4.00; in assay [7] it was 4.16; in assay [8] it was 4.46.

Regarding `COc1cc2c(cc1OC)[C@H](c1ccccc1)N(C(=O)N1CCc3cc(OC)c(OC)cc3[C@@H]1c1ccccc1)CC2` (racemic), the “growth inhibition (GI)” value in assay [1] was “Active”. Also, in assay [2], the EC50 entry was “Not Active”. In assay [3], the inhibition entry is “inactive”. The pIC50 was 5.00 in assay [4]; 4.28 in assay [5]; 4.08 in assay [6]; 4.28 in assay [7]; less than 4.00 in assay [8].

For `COc1cc2c(cc1OC)[C@H](c1ccc(F)cc1)N(C(=O)N1CCc3cc(OC)c(OC)cc3[C@@H]1c1ccc(F)cc1)CC2` (racemic), the inhibition of growth at 10 µM in assay [1] was found to be 64.3%. In addition, the EC50 entry in assay [2] is on record as “Not Active”. For the same compound, the inhibition result in assay [3] is “inactive”. Also, the pIC50 in assay [4] is 4.79; in assay [5], 4.03; in assay [6] it was 4.02; in assay [7], 4.16; in assay [8] it was 4.14.

`COc1cc2c(cc1OC)[C@H](c1ccc(Cl)cc1)N(C(=O)N1CCc3cc(OC)c(OC)cc3[C@@H]1c1ccc(Cl)cc1)CC2` (racemic): the inhibition of growth at 10 µM in assay [1] is 50.4%. The EC50 result in assay [2] is reported as “Not Active”. Besides, the inhibition result in assay [3] was “inactive”. Further, the pIC50 was 4.62 in assay [4]; 4.26 in assay [5]; 4.09 in assay [6]; 4.30 in assay [7]; less than 4.00 in assay [8].

Source of the values: ChEMBL document CHEMBL4477204, “Tetrahydroisoquinoline-Derived Urea and 2,5-Diketopiperazine Derivatives as Selective Antagonists of the Transient Receptor Potential Melastatin 8 (TRPM8) Channel Receptor and Antiprostate Cancer Agents” (J Med Chem, 2016).
